In ChEMBL document CHEMBL1147115 (2007):
Converted amounts (≈) assume the structure as drawn.

How the values were obtained:
Escherichia coli [1] = test: Antimicrobial activity against ESBL producing Escherichia coli 321 isolate infected thigh infection model ICR mouse; assay type: functional, Thigh muscle
How it was run: (§1)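 Female ICR mice (~25 g) were made neutropenic with cyclophosphamide ip (150 and 100 mg/kg, days −4 and −1) and renally impaired with uranyl nitrate 5 mg/kg ip (day −3). Each thigh got 0.1 ml of 10^5 CFU/ml (or 10^7 for high inoculum) im 2 h pre-therapy. Human-simulated regimens were given sc, three mice per group, for 24 h. Efficacy was the log10 CFU/thigh change versus 0-h controls.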

Escherichia coli [2] = test: Antimicrobial activity against ESBL producing Escherichia coli 310 isolate infected thigh infection model ICR mouse; assay type: functional, Thigh muscle; how it was run: as §1
Escherichia coli [3] = test: Antimicrobial activity against ESBL producing Escherichia coli 312 isolate; assay type: functional
Escherichia coli [4] = test: Antimicrobial activity against ESBL producing Escherichia coli 318 isolate infected thigh infection model ICR mouse; assay type: functional, Thigh muscle; how it was run: as §1
Escherichia coli [5] = test: Antimicrobial activity against ESBL producing Escherichia coli 285 isolate; assay type: functional
Escherichia coli [6] = test: Antimicrobial activity against ESBL producing Escherichia coli 311 isolate infected thigh infection model ICR mouse; assay type: functional, Thigh muscle; how it was run: as §1
Klebsiella pneumoniae [7] = test: Antimicrobial activity against ESBL producing Klebsiella pneumoniae 255 isolate infected thigh infection model ICR mouse; assay type: functional, Thigh muscle; how it was run: as §1
Klebsiella pneumoniae [8] = test: Antimicrobial activity against ESBL producing Klebsiella pneumoniae 254 isolate; assay type: functional
Klebsiella pneumoniae [9] = test: Antimicrobial activity against ESBL producing Klebsiella pneumoniae 225 isolate; assay type: functional
Escherichia coli [10] = test: Antimicrobial activity against ESBL producing Escherichia coli 311 isolate; assay type: functional
Klebsiella pneumoniae [11] = test: Antimicrobial activity against ESBL producing Klebsiella pneumoniae 257 isolate; assay type: functional
Escherichia coli [12] = test: Antimicrobial activity against Escherichia coli 120 isolate; assay type: functional
Klebsiella pneumoniae [13] = test: Antimicrobial activity against ESBL producing Klebsiella pneumoniae 101 isolate; assay type: functional
Escherichia coli [14] = test: Antimicrobial activity against ESBL producing Escherichia coli 130 isolate infected thigh infection model ICR mouse; assay type: functional, Thigh muscle; how it was run: as §1
Escherichia coli [15] = test: Antimicrobial activity against ESBL producing Escherichia coli 322 isolate; assay type: functional
Escherichia coli [16] = test: Antimicrobial activity against Escherichia coli ATCC 25922 isolate infected thigh infection model ICR mouse; assay type: functional, Thigh muscle; how it was run: as §1
Klebsiella pneumoniae [17] = test: Antimicrobial activity against ESBL producing Klebsiella pneumoniae 256 isolate infected thigh infection model ICR mouse; assay type: functional, Thigh muscle; how it was run: as §1
Klebsiella pneumoniae [18] = test: Antimicrobial activity against ESBL producing Klebsiella pneumoniae 60 isolate infected thigh infection model ICR mouse; assay type: functional, Thigh muscle; how it was run: as §1
Klebsiella pneumoniae [19] = test: Antimicrobial activity against ESBL producing Klebsiella pneumoniae 262 isolate; assay type: functional
Klebsiella pneumoniae [20] = test: Antimicrobial activity against ESBL producing Klebsiella pneumoniae 266 isolate; assay type: functional
Escherichia coli [21] = test: Antimicrobial activity against ESBL producing Escherichia coli 133 isolate infected thigh infection model ICR mouse; assay type: functional, Thigh muscle; how it was run: as §1
Escherichia coli [22] = test: Antimicrobial activity against ESBL producing Escherichia coli 310 isolate; assay type: functional
Klebsiella pneumoniae [23] = test: Antimicrobial activity against ESBL producing Klebsiella pneumoniae 260 isolate infected thigh infection model ICR mouse; assay type: functional, Thigh muscle; how it was run: as §1
Klebsiella pneumoniae [24] = test: Antimicrobial activity against ESBL producing Klebsiella pneumoniae 266 isolate infected thigh infection model ICR mouse; assay type: functional, Thigh muscle; how it was run: as §1
Klebsiella pneumoniae [25] = test: Antimicrobial activity against ESBL producing Klebsiella pneumoniae 264 isolate infected thigh infection model ICR mouse; assay type: functional, Thigh muscle; how it was run: as §1
Escherichia coli [26] = test: Antimicrobial activity against ESBL producing Escherichia coli 312 isolate infected thigh infection model ICR mouse; assay type: functional, Thigh muscle; how it was run: as §1
Klebsiella pneumoniae [27] = test: Bacteriostasis activity against ESBL producing Klebsiella pneumoniae 262 isolate at 8 ug/ml; assay type: functional
Klebsiella pneumoniae [28] = test: Antimicrobial activity against ESBL producing Klebsiella pneumoniae 270 isolate infected thigh infection model ICR mouse; assay type: functional, Thigh muscle; how it was run: as §1
Klebsiella pneumoniae [29] = test: Antimicrobial activity against ESBL producing Klebsiella pneumoniae 257 isolate infected thigh infection model ICR mouse; assay type: functional, Thigh muscle; how it was run: as §1
Escherichia coli [30] = test: Antimicrobial activity against Escherichia coli ATCC 25922 isolate; assay type: functional
Escherichia coli [31] = test: Antimicrobial activity against ESBL producing Escherichia coli 320 isolate; assay type: functional
Klebsiella pneumoniae [32] = test: Antimicrobial activity against ESBL producing Klebsiella pneumoniae 264 isolate; assay type: functional
Klebsiella pneumoniae [33] = test: Antimicrobial activity against ESBL producing Klebsiella pneumoniae 261 isolate; assay type: functional
Klebsiella pneumoniae [34] = test: Antimicrobial activity against ESBL producing Klebsiella pneumoniae 263 isolate infected thigh infection model ICR mouse; assay type: functional, Thigh muscle; how it was run: as §1
Escherichia coli [35] = test: Antimicrobial activity against ESBL producing Escherichia coli 243 isolate infected thigh infection model ICR mouse; assay type: functional, Thigh muscle; how it was run: as §1
Escherichia coli [36] = test: Antimicrobial activity against ESBL producing Escherichia coli 320 isolate infected thigh infection model ICR mouse; assay type: functional, Thigh muscle; how it was run: as §1
Klebsiella pneumoniae [37] = test: Antimicrobial activity against ESBL producing Klebsiella pneumoniae 260 isolate; assay type: functional
Klebsiella pneumoniae [38] = test: Antimicrobial activity against ESBL producing Klebsiella pneumoniae 258 isolate; assay type: functional
Klebsiella pneumoniae [39] = test: Antimicrobial activity against ESBL producing Klebsiella pneumoniae 263 isolate; assay type: functional
Escherichia coli [40] = test: Antimicrobial activity against ESBL producing Escherichia coli 322 isolate infected thigh infection model ICR mouse; assay type: functional, Thigh muscle; how it was run: as §1
Escherichia coli [41] = test: Antimicrobial activity against ESBL producing Escherichia coli 133 isolate; assay type: functional
Klebsiella pneumoniae [42] = test: Antimicrobial activity against ESBL producing Klebsiella pneumoniae 259 isolate infected thigh infection model ICR mouse; assay type: functional, Thigh muscle; how it was run: as §1
Klebsiella pneumoniae [43] = test: Antimicrobial activity against ESBL producing Klebsiella pneumoniae 261 isolate infected thigh infection model ICR mouse; assay type: functional, Thigh muscle; how it was run: as §1
Klebsiella pneumoniae [44] = test: Antimicrobial activity against ESBL producing Klebsiella pneumoniae 60 isolate; assay type: functional
Klebsiella pneumoniae [45] = test: Antimicrobial activity against ESBL producing Klebsiella pneumoniae 259 isolate; assay type: functional
Escherichia coli [46] = test: Antimicrobial activity against ESBL producing Escherichia coli 321 isolate; assay type: functional
Klebsiella pneumoniae [47] = test: Antimicrobial activity against ESBL producing Klebsiella pneumoniae 255 isolate; assay type: functional
Escherichia coli [48] = test: Antimicrobial activity against ESBL producing Escherichia coli 315 isolate; assay type: functional
Escherichia coli [49] = test: Antimicrobial activity against Escherichia coli 120 isolate infected thigh infection model ICR mouse; assay type: functional, Thigh muscle; how it was run: as §1
Klebsiella pneumoniae [50] = test: Antimicrobial activity against ESBL producing Klebsiella pneumoniae 265 isolate; assay type: functional
Klebsiella pneumoniae [51] = test: Antimicrobial activity against ESBL producing Klebsiella pneumoniae 258 isolate infected thigh infection model ICR mouse; assay type: functional, Thigh muscle; how it was run: as §1
Escherichia coli [52] = test: Antimicrobial activity against ESBL producing Escherichia coli 243 isolate; assay type: functional
Escherichia coli [53] = test: Antimicrobial activity against ESBL producing Escherichia coli 118 isolate; assay type: functional
Escherichia coli [54] = test: Antimicrobial activity against ESBL producing Escherichia coli 130 isolate; assay type: functional
Klebsiella pneumoniae [55] = test: Antimicrobial activity against ESBL producing Klebsiella pneumoniae 262 isolate infected thigh infection model ICR mouse; assay type: functional, Thigh muscle; how it was run: as §1
Klebsiella pneumoniae [56] = test: Antimicrobial activity against ESBL producing Klebsiella pneumoniae 101 isolate infected thigh infection model ICR mouse; assay type: functional, Thigh muscle; how it was run: as §1
Klebsiella pneumoniae [57] = test: Antimicrobial activity against ESBL producing Klebsiella pneumoniae 225 isolate infected thigh infection model ICR mouse; assay type: functional, Thigh muscle; how it was run: as §1
Klebsiella pneumoniae [58] = test: Antimicrobial activity against ESBL producing Klebsiella pneumoniae 265 isolate infected thigh infection model ICR mouse; assay type: functional, Thigh muscle; how it was run: as §1
Klebsiella pneumoniae [59] = test: Antimicrobial activity against ESBL producing Klebsiella pneumoniae 230 isolate infected thigh infection model ICR mouse; assay type: functional, Thigh muscle; how it was run: as §1
Klebsiella pneumoniae [60] = test: Antimicrobial activity against ESBL producing Klebsiella pneumoniae 268 isolate infected thigh infection model ICR mouse; assay type: functional, Thigh muscle; how it was run: as §1
Klebsiella pneumoniae [61] = test: Antimicrobial activity against ESBL producing Klebsiella pneumoniae 270 isolate; assay type: functional
Klebsiella pneumoniae [62] = test: Antimicrobial activity against ESBL producing Klebsiella pneumoniae 254 isolate infected thigh infection model ICR mouse; assay type: functional, Thigh muscle; how it was run: as §1
Escherichia coli [63] = test: Antimicrobial activity against ESBL producing Escherichia coli 285 isolate infected thigh infection model ICR mouse; assay type: functional, Thigh muscle; how it was run: as §1
Escherichia coli [64] = test: Antimicrobial activity against ESBL producing Escherichia coli 315 isolate infected thigh infection model ICR mouse; assay type: functional, Thigh muscle; how it was run: as §1
Klebsiella pneumoniae [65] = test: Antimicrobial activity against ESBL producing Klebsiella pneumoniae 268 isolate; assay type: functional
Klebsiella pneumoniae [66] = test: Antimicrobial activity against ESBL producing Klebsiella pneumoniae 230 isolate; assay type: functional

## C[C@@H](O)[C@H]1C(=O)N2C(C(=O)O)=C(S[C@@H]3CN[C@H](C(=O)N(C)C)C3)[C@H](C)[C@H]12 [MEROPENEM]
Escherichia coli [1]
  fT>MIC: 93%
Escherichia coli [2]
  fT>MIC: 90%
Escherichia coli [3]
  MIC: 0.047 µg/mL (≈ 0.123 µM)
Escherichia coli [4]
  fT>MIC: 90%
Escherichia coli [5]
  MIC: 0.047 µg/mL (≈ 0.123 µM)
Escherichia coli [6]
  fT>MIC: 70%
Klebsiella pneumoniae [7]
  fT>MIC: 65%
Klebsiella pneumoniae [8]
  MIC: 2 µg/mL (≈ 5.22 µM)
Klebsiella pneumoniae [9]
  MIC: 0.047 µg/mL (≈ 0.123 µM)
Escherichia coli [10]
  MIC: 0.75 µg/mL (≈ 1.96 µM)
Klebsiella pneumoniae [11]
  MIC: 4 µg/mL (≈ 10.4 µM)
Escherichia coli [12]
  MIC: 0.03 µg/mL (≈ 0.0782 µM)
Klebsiella pneumoniae [13]
  MIC: 0.094 µg/mL (≈ 0.245 µM)
Escherichia coli [14]
  fT>MIC: 85%
Escherichia coli [15]
  MIC: 0.032 µg/mL (≈ 0.0834 µM)
Escherichia coli [16]
  fT>MIC: 93%
Klebsiella pneumoniae [17]
  fT>MIC: 18%
Klebsiella pneumoniae [18]
  fT>MIC: 88%
Klebsiella pneumoniae [19]
  MIC: 8 µg/mL (≈ 20.9 µM)
Klebsiella pneumoniae [20]
  MIC: 2 µg/mL (≈ 5.22 µM)
Escherichia coli [21]
  fT>MIC: 85%
Escherichia coli [22]
  MIC: 0.047 µg/mL (≈ 0.123 µM)
Klebsiella pneumoniae [23]
  fT>MIC: 75%
Klebsiella pneumoniae [24]
  fT>MIC: 58%
Klebsiella pneumoniae [25]
  fT>MIC: 75%
Escherichia coli [26]
  fT>MIC: 90%
Klebsiella pneumoniae [27]
  MIC: 8 µg/mL (≈ 20.9 µM)
Klebsiella pneumoniae [28]
  fT>MIC: 80%
Klebsiella pneumoniae [29]
  fT>MIC: 45%
Escherichia coli [30]
  MIC: 0.03 µg/mL (≈ 0.0782 µM)
Escherichia coli [31]
  MIC: 0.03 µg/mL (≈ 0.0782 µM)
Klebsiella pneumoniae [32]
  MIC: 0.5 µg/mL (≈ 1.3 µM)
Klebsiella pneumoniae [33]
  MIC: 32 µg/mL (≈ 83.4 µM)
Klebsiella pneumoniae [34]
  fT>MIC: 58%
Escherichia coli [35]
  fT>MIC: 90%
Escherichia coli [36]
  fT>MIC: 93%
Klebsiella pneumoniae [37]
  MIC: 0.5 µg/mL (≈ 1.3 µM)
Klebsiella pneumoniae [38]
  MIC: 4 µg/mL (≈ 10.4 µM)
Klebsiella pneumoniae [39]
  MIC: 2 µg/mL (≈ 5.22 µM)
Escherichia coli [40]
  fT>MIC: 93%
Escherichia coli [41]
  MIC: 0.094 µg/mL (≈ 0.245 µM)
Klebsiella pneumoniae [42]
  fT>MIC: 58%
Klebsiella pneumoniae [43]
  fT>MIC: 5%
Klebsiella pneumoniae [44]
  MIC: 0.064 µg/mL (≈ 0.167 µM)
Klebsiella pneumoniae [45]
  MIC: 2 µg/mL (≈ 5.22 µM)
Escherichia coli [46]
  MIC: 0.032 µg/mL (≈ 0.0834 µM)
Klebsiella pneumoniae [47]
  MIC: 1 µg/mL (≈ 2.61 µM)
Escherichia coli [48]
  MIC: 0.094 µg/mL (≈ 0.245 µM)
Escherichia coli [49]
  fT>MIC: 93%
Klebsiella pneumoniae [50]
  MIC: 0.125 µg/mL (≈ 0.326 µM)
Klebsiella pneumoniae [51]
  fT>MIC: 45%
Escherichia coli [52]
  MIC: 0.047 µg/mL (≈ 0.123 µM)
Escherichia coli [53]
  MIC: 0.047 µg/mL (≈ 0.123 µM)
Escherichia coli [54]
  MIC: 0.125 µg/mL (≈ 0.326 µM)
Klebsiella pneumoniae [55]
  fT>MIC: 30%
Klebsiella pneumoniae [56]
  fT>MIC: 85%
Klebsiella pneumoniae [57]
  fT>MIC: 90%
Klebsiella pneumoniae [58]
  fT>MIC: 85%
Klebsiella pneumoniae [59]
  fT>MIC: 85%
Klebsiella pneumoniae [60]
  fT>MIC: 85%
Klebsiella pneumoniae [61]
  MIC: 0.25 µg/mL (≈ 0.652 µM)
Klebsiella pneumoniae [62]
  fT>MIC: 58%
Escherichia coli [63]
  fT>MIC: 90%
Escherichia coli [64]
  fT>MIC: 85%
Klebsiella pneumoniae [65]
  MIC: 0.125 µg/mL (≈ 0.326 µM)
Klebsiella pneumoniae [66]
  MIC: 0.094 µg/mL (≈ 0.245 µM)
